# Insulin prom up – MIN6 insulin promoter up-regulation; MIN6 insulin promoter-GFP reporter, high-content imaging; active compounds read high; z-score at 5 µM; 190,000 compounds, 0.3% hits; AID 1625;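 active = z-score above 3 at 5 µM with at least 500 cells counted in the well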
# BB579 growth dn – reduces growth of yeast BB579 in restrictive medium | inhibition, % at 10 µM | AID 804 | S. cerevisiae BB579 growth, OD615, 48 h | 140,000 compounds, 0.51% hits;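 active = inhibition above a set limit, 3 SD over the mean compound inhibition, cut at about 44% in these data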
#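 System: DeaD yeast strain BB579; buffer or medium: CSMM-D dextrose restrictive medium; technique: OD at 615 nm; schedule: 4 h cell preincubation, 48 h compound exposure, 30 °C humidified; doses: single 10 µM dose; controls: amphotericin B 10 µg/mL, positive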
# RAM network inh – inhibitors of the yeast RAM network; inhibition, % at 50 µM; AID 868; 190,000 compounds, 1.8% hits; S. cerevisiae dse1pr::URA3 reporter, 5-FOA growth OD615, 2 d; analog-sensitive cbk1-as2 kinase mutant strain;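 active = inhibition above a set limit, 3 SD over mean compound inhibition, cut at about 8.4% in these data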;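 note: inhibition rescues growth on 5-FOA so higher OD means more RAM inhibition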
# INS promoter inh – TRM-6 insulin promoter activity inhibition | TRM-6 cells (human fetal islet line), insulin promoter-eGFP reporter, imaging; reporter expression induced with tamoxifen | inhibition, % at 2 µM | 130,000 compounds, 0.9% hits | AID 1273;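 active = inhibition above the mean plus 3 SD, with well images judged a real hit on visual review, cut at about 60% in these data, passing the limit was not always enough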
# Yeast life ext – yeast lifespan extension | 130,000 compounds, 0.68% hits | inhibition of the nicotinamide effect, % at 10 µM | S. cerevisiae growth with nicotinamide, OD615; deaD strain in restrictive glucose medium;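 active = inhibition above a set limit, placed 3 SD over the median of all compounds, cut at about 26% in these data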
#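 Assay system: DeaD-strain S. cerevisiae. Medium: CSMM-D glucose medium, restrictive. Reagent: nicotinamide, 1.5 mM, co-present with compound. Compound: 10 µM single point, 0.25% DMSO. Schedule: culture preincubation 4 h, compound exposure 48 h, both 30 °C. Detection: absorbance at 615 nm.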
# Numbers stand for hits; 0 = inactive; ? = inconclusive; - = no result shown. Only some compounds are listed: those with a hit (about 3% of all), similar ones and a draw of the others.
SMILES,Insulin prom up,BB579 growth dn,RAM network inh,INS promoter inh,Yeast life ext
Cc1cc(Cl)ccc1N=c1ssnc1Cl,-,63.1,0,0,0
CN(C)c1ccc(/C=N/NC(=O)c2cccc(C(=O)N/N=C/c3ccc(N(C)C)cc3)n2)cc1,0,-,9.9,0,-
Cc1nc2c(Cl)cc(Cl)cc2[nH]1,0,0,0,73,0
Cc1ccc(-c2onc3ccc(C4OCCO4)cc23)cc1,0,-,0,0,-
CCOc1ccc(-n2c(Cc3cc(=O)[nH]c(=O)[nH]3)nnc2SCC(=O)Nc2nnc(C)s2)cc1,0,-,0,0,-
Cc1cccc(C(=O)N[C@H](C(=O)OCC(=O)NC2CCS(=O)(=O)C2)C(C)C)c1 (stereo not given in full),-,0,0,0,0
CCCCCCCCCCCCCCCC[n+]1ccc(/C=N/O)cc1,?,100,0,0,0
Cc1cc(NC(=O)c2cccc(F)c2)ncc1NC(=O)c1ccco1,0,0,0,0,31
COCc1cc(C)nc(Nc2ccccc2C)c1C#N,3.3,0,0,0,0
O=C(CSCc1cnn(-c2ccccc2)c1-n1cccc1)NCc1ccc2c(c1)OCO2,0,0,11,0,0
CSCC[C@H](NC(=O)Nc1ccc(Oc2ccccc2)cc1)C(=O)O,0,-,-,-,-
Cc1ccc(C(C(=O)NC2CCCCC2)N(CC2CCCO2)C(=O)CNC(=O)c2cccs2)cc1 (stereo not given),-,0,8.9,0,0
CC1CCN(c2nc(-c3ccccc3)cc(C(F)(F)F)n2)CC1,0,0,0,0,0
CCOC(=O)C(=Cc1ccc(Br)cc1)C(=O)OCC,0,-,-,-,-
COc1ccc2c(c1)C(C)CC(C)(C)N2C(=O)NC1CCCCC1 (stereo not given),0,0,0,?,27.0
CN(C)c1ccc(/C=C/c2ccc3ccccc3n2)cc1,7.29,-,-,-,-
O=C(NC(=S)N1CCc2ccccc21)c1ccccc1Br,0,0,0,-,27
COc1cccc(C(=O)/C(C#N)=N/Nc2cccc(-c3ccnc(C)n3)c2)c1,0,-,-,-,-
O=C1NCC(O)=C1C=Nc1ccccc1O,0,-,-,-,-
NC(=O)CC[C@H](NC(=O)OCc1ccccc1)C(=O)OCc1ccc(Cl)cc1,0,0,0,0,0
Cc1ccc(Sc2nc3c(c(=O)[nH]c(=O)n3C)n2CCc2ccccc2)cc1,0,0,0,-,0
CCCCn1c(/N=C/c2c[nH]c3ccccc23)nc2ccccc21,0,43.5,0,0,0
CC(C)C(c1nnnn1CC1CCCO1)N1CCN(Cc2ccc3c(c2)OCO3)CC1 (stereo not given),0,0,0,0,0
CCCN1C(=O)/C(=C/c2c(NCCCOC(C)C)nc3c(C)cccn3c2=O)SC1=S,-,0,9.4,0,0
COc1ccccc1/C=C(/CC(=O)NCc1ccc2c(c1)OCO2)c1nc2ccccc2s1,0,0,0,0,0
SMILES,Insulin prom up,BB579 growth dn,RAM network inh,INS promoter inh,Yeast life ext
O=C(Nc1cccnc1)c1ccc(S(=O)(=O)c2ccccc2)cc1,0,-,0,-,-
CCCn1c(/N=C/c2c[nH]c3ccccc23)nc2ccccc21,0,0,0,0,0
Cc1ccc(NC(=O)CCn2nnc3ccccc32)cc1,0,-,0,-,-
O=C(Nc1ccc2c(c1)OCCO2)NC1(C(F)(F)F)Oc2ccccc2O1,0,0,0,-,30
Cc1cc(C)n2c(SCc3c(C)noc3C)nnc2n1,0,0,0,80,-
O=C1NN(c2ccc(F)cc2)C(=O)/C1=C\C=C\c1ccco1,0,0,0,0,32
Cn1cc(/C=C/C(=O)c2ccccc2)c2ccccc21,0,-,-,-,-
CCOC(=O)c1sc(NC(=O)C(CC)Sc2nnc3c4ccccc4n(C(C)C)c3n2)nc1C (stereo not given),0,0,8.6,-,0
Cn1c(=O)cc(SCC(=O)N2CCN(c3ccccc3)CC2)c2ccccc21,0,0,0,85,0
CCOC(=O)/C(=N\Nc1ccccc1Cl)N1CCN(Cc2ccccc2)CC1,0,59,0,-,0
CC(C)OC(=O)c1c(NC(=O)CCC(=O)O)sc2c1CCCCC2,0,0,8.5,67,0
